Data as given in paper PMC5568793 (Science translational medicine, 2017).

Key:
[1] = mouse, in vivo, iv
[2] = biological target: T1, type I collagen (Mus musculus, UniProt P11087+Q01149); assay: PET lung signal in low dose bleomycin vascular leak; format: in vivo; settings: day 14, 50-80 min after injection
In short: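 Male C57Bl/6 mice received intratracheal low-dose bleomycin (0.1 U/kg) and/or FTY720 (1 mg/kg i.p. thrice weekly), with 1E6 (1 mg/kg i.p. thrice weekly) where stated, all from day 0. On day 14, under isoflurane, 68Ga probe was given as an i.v. femoral bolus. Static PET ran for 30 min starting 50 min post-injection, with CT. MLEM reconstruction was used; lung VOIs of about 65 mm3 were read as decay-corrected %ID/cc.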

[3] = biological target: T1, type I collagen; assay: Ex vivo lung uptake in low dose bleomycin vascular leak; settings: day 14, 2.5 h post injection
In short: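 Male C57Bl/6 mice, 7–8 weeks old, received a single intratracheal bleomycin dose of 0.1 U/kg in saline, with or without FTY720 at 1 mg/kg i.p. three times weekly. 3G9 or isotype 1E6 antibody was given at 1 mg/kg i.p. three times weekly. All dosing started on day 0. On day 14, 68Ga probe was given as an i.v. femoral bolus under isoflurane. Mice were killed 150 min post-injection; the left lung was weighed and gamma-counted.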

[4] = biological target: T1, type I collagen; assay: Lung uptake of probe in bleomycin mouse model of pulmonary fibrosis; format: in vivo
In short: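 Male C57BL/6 mice (10 weeks, 20–28 g) received transtracheal bleomycin at 2.5 U/kg in 50 μL PBS through a cervical incision; sham mice were controls. On day 14, 68Ga probe was given as an i.v. bolus via femoral vein catheter under isoflurane. Dynamic PET-CT ran for 120 min, read as decay-corrected lung VOI %ID/cc. Mice were killed 150 min post-injection and organs weighed and gamma-counted.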

T1 sequence (P11087 152-1207 limits assumed): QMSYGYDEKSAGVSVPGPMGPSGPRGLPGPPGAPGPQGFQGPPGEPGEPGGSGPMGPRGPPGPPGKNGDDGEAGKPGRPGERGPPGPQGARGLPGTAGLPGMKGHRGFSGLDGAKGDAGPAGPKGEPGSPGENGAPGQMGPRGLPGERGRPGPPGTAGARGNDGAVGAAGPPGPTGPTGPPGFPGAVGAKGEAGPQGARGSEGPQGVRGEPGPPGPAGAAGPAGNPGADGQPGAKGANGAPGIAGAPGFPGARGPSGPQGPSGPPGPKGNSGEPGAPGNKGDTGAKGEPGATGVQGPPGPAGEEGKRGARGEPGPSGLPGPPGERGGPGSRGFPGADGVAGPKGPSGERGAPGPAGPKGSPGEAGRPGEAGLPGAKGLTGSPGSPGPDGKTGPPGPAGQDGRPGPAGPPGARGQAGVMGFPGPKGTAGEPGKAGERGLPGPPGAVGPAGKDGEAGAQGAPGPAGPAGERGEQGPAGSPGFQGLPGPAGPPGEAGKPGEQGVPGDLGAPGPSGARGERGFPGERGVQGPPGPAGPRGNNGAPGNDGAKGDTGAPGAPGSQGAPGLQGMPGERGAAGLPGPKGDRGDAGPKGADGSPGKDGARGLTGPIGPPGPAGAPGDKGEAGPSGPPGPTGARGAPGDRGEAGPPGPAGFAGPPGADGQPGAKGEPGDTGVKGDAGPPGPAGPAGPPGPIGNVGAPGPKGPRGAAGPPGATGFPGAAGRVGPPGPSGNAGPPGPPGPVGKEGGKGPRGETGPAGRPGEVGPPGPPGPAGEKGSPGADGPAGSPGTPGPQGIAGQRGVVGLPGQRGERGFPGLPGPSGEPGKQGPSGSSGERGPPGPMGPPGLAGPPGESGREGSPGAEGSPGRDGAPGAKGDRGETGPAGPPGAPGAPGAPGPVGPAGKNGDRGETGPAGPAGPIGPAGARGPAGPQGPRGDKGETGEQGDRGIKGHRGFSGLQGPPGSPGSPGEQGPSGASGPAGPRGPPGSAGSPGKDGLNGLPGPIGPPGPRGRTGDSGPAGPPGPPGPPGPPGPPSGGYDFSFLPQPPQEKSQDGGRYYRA
T1 sequence (Q01149 86-1125 limits assumed): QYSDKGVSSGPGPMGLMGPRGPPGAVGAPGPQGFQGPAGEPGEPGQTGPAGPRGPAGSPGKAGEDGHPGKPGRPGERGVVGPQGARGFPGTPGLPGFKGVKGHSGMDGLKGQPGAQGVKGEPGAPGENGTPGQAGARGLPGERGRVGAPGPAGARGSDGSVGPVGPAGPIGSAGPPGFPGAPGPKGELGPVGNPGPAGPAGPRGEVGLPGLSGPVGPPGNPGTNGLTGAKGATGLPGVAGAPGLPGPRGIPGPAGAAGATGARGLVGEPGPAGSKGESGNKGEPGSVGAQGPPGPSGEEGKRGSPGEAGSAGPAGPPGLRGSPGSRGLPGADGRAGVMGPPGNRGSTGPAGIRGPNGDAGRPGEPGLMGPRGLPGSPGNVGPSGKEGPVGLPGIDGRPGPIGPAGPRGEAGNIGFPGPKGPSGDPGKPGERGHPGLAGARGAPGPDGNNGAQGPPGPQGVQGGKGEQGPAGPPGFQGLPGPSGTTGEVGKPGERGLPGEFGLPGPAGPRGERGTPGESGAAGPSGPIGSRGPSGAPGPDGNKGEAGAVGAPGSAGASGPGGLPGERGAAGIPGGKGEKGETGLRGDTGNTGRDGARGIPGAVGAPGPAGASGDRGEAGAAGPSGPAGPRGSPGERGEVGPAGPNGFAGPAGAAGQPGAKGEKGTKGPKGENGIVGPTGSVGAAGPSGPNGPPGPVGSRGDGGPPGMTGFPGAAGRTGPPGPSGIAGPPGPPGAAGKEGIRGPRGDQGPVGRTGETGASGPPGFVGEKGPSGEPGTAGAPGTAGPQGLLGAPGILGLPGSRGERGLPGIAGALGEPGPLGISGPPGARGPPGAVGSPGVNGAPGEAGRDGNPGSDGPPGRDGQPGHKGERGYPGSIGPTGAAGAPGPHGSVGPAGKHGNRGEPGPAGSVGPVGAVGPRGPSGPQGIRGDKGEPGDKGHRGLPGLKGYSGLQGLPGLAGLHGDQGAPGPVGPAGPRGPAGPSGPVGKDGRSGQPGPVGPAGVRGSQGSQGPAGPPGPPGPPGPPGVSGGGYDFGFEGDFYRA

PET lung signal ([2]; FTY mice (FTY720 only), n=6): 1.5 ± 0.1 %ID/cc | PET lung signal ([2]; LDB mice (low dose BM only), n=4): 1.7 ± 0.1 %ID/cc | PET lung signal ([2]; LDBVL+1E6 mice (irrelevant antibody), n=11): 3.0 ± 0.2 %ID/cc | PET lung signal ([2]; LDBVL+3G9 mice (anti-αvβ6 antibody), n=11): 1.9 ± 0.2 %ID/cc | ex vivo lung uptake, LDBVL group relative to FTY group [3]: five times more uptake | ex vivo lung uptake, LDBVL group relative to LDB group [3]: three times more | ex vivo lung uptake, LDBVL+1E6 group relative to 3G9-treated group [3]: six times higher uptake | ex vivo lung uptake, LDBVL+1E6 group relative to LDBVL+3G9 group [3]: three times more uptake | ex vivo lung uptake, BM-mice day 14 relative to sham animals ([4]; BM day 14 (n=7) vs sham (n=11)): 5 fold | probe uptake in fibrotic mouse lungs compared to control lungs ([4]; discussion statement, mouse models of pulmonary fibrosis): 6 fold
Structure (SMILES): CC(C)C[C@H](NC(=O)[C@@H]1CSSC[C@H](NC(=O)[C@H](Cc2c[nH]cn2)NC(=O)[C@H](Cc2c[nH]c3ccccc23)NC(=O)[C@H](CCCCNC(=O)CNC(=O)CCC(C(=O)O)N2CCN(CC(=O)O)CCN(CC(=O)O)CC2)NC(=O)CCC(C(=O)O)N2CCN(CC(=O)O)CCN(CC(=O)O)CC2)C(=O)N[C@@H]([C@@H](C)O)C(=O)N[C@@H]([C@@H](C)O)C(=O)N[C@@H](CCCCNC(=O)CNC(=O)CCC(C(=O)O)N2CCN(CC(=O)O)CCN(CC(=O)O)CC2)C(=O)N[C@@H](Cc2ccccc2)C(=O)N2CCC[C@H]2C(=O)N[C@@H](Cc2c[nH]cn2)C(=O)N[C@@H](Cc2c[nH]cn2)C(=O)N[C@@H](Cc2ccc(O)cc2)C(=O)N1)C(=O)N[C@@H](Cc1ccc(O)cc1)C(=O)N[C@@H](Cc1ccc(-c2ccccc2)cc1)C(N)=O (some centres unmarked) [^68Ga-CBP8, metal not drawn]
blood half-life [1]: 32.9 ± 4.5 min
